The test system of experiment [1] is INS-1E cytokine-induced caspase-3/7 luminescence, 48 h. The experiment can be described thus: suppressors of cytokine-driven caspase-3/7 activity, dose response, orthogonal assay for beta-cell apoptosis inhibitor project, INS-1E rat cells, dry powder, set 2 (AID 488936). The method in brief:
(§1)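 reagent = cytokine mix of IFN-gamma 50, TNF-alpha 25, IL-1β 10 ng/mL | material = rat INS-1E insulinoma beta cells, cytokine-induced apoptosis model | incubation = 48 h cytokine and compound exposure, 1 h detection | technique = Caspase-Glo 3/7 luminescence | evaluation = Caspase-3/7 IC50 from dose-response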

Test in experiment [2]: as above
The following applies: INS-1E cytokine-induced caspase-3/7 luminescence, 48 h; at 26 µM (top of the series). Summed up: as §1

SMILES strings stand for the structures. Activity calls are given as the source filed them.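 The calls were made as follows: active = compounds lowering caspase luminescence whose fitted AC50 is at most ten times their top valid dose; inconclusive = flat partial inhibition or a poor quality curve fit; inactive = the rest.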 Where only a bound is given, the exact number is not on record here.

`C[C@@H]1CN([C@@H](C)CO)C(=O)c2cccc(NC(=O)Nc3cccc4ccccc34)c2O[C@H]1CN(C)S(=O)(=O)c1ccc2c(n1)N(C)CCO2`: the AC50 in experiment [1] is > 26 µM (inactive). On the same count and under the same terms, with `C[C@@H]1CN([C@@H](C)CO)C(=O)c2cccc(NC(=O)Nc3cccc(Cl)c3Cl)c2O[C@H]1CN(C)S(=O)(=O)c1ccc2c(c1)OCCO2` the figure was > 26 µM (inactive); with `COc1ccc(S(=O)(=O)N(C)C[C@@H]2Oc3c(NC(=O)Nc4cccc5ccccc45)cccc3C(=O)N([C@H](C)CO)C[C@H]2C)cc1`, > 23.5 µM (inactive). On the same count and under the same terms, with `COc1ccc(S(=O)(=O)N(C)C[C@@H]2Oc3c(NC(=O)Nc4ccccc4)cccc3C(=O)N([C@@H](C)CO)C[C@H]2C)cc1` the figure was > 26 µM (inactive). On to `COc1ccc(S(=O)(=O)N(C)C[C@@H]2Oc3c(NC(=O)Nc4cccc5ccccc45)cccc3C(=O)N([C@@H](C)CO)C[C@H]2C)cc1F`, for which the activity change, negative = inhibition in experiment [2] was 5.84% (inactive).

As for `COc1ccc(S(=O)(=O)N(C)C[C@@H]2Oc3c(NC(=O)C4CCCCC4)cccc3C(=O)N([C@@H](C)CO)C[C@H]2C)cc1`, the activity change, negative = inhibition in experiment [2] was -7.12% (inactive).

For `COc1ccc(S(=O)(=O)Nc2cccc3c2O[C@@H](CN(C)S(=O)(=O)c2ccc(OC)cc2)[C@H](C)CN([C@@H](C)CO)C3=O)cc1`, in experiment [2], the activity change, negative = inhibition was -1.2% (inactive). Same read-out and setting: in the case of `C[C@@H]1CN([C@H](C)CO)C(=O)c2cccc(NC(=O)Nc3ccccc3)c2O[C@H]1CN(C)S(=O)(=O)c1ccc(Cl)cc1` it was -6.09% (inactive); in that of `COc1ccc(S(=O)(=O)N(C)C[C@@H]2Oc3c(NC(=O)c4ccncc4)cccc3C(=O)N([C@@H](C)CO)C[C@H]2C)cc1`, -4.94% (inactive).

As for `C[C@@H]1CN([C@@H](C)CO)C(=O)c2cccc(NC(=O)Nc3cccc4ccccc34)c2O[C@H]1CN(C)S(=O)(=O)c1ccc2c(c1)oc(=O)n2C`, the activity change, negative = inhibition in experiment [2] was 0.941% (inactive).

As a reminder, the AC50 is the midpoint of the concentration-response curve, whichever way the signal moves.
